# Screening results as filed in PubChem.
# In the library only some 3.1% were active in any assay of this set; here they are far more common.
# PAX8 inh HTS – inhibitors of PAX8 transcriptional activity in RMG-I cells; RMG-I TPO-luciferase reporter, SteadyGlo, 24 h; inhibition, % at 12.6 µM; 360,000 compounds, 1.2% hits; AID 652154;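 active means mean replicate inhibition at least 60% with every replicate also reaching 60%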;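 further: luciferase light reporting Pax8 driven TPO promoter activity; plate controls were median of neutral control wells for no effect and mitoxantrone controls for full effect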
# PGC1a acetyl inh – lowers PGC1a acetylation signal in U2OS cells; AlphaScreen anti-acetyl-lysine; with virally co-expressed GCN5 acetyltransferase; inhibition, % at 15.6 µM; 350,000 compounds, 0.17% hits; AID 651687;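 active means every replicate shows inhibition of at least 40%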;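 further: 0% = neutral control wells and 100% = positive control wells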
# HIV Env fusion – blocks HIV Env-driven cell-cell fusion; 360,000 compounds, 1.1% hits; inhibition, % at 12.3 µM; HeLa-JRFL Env/CEM21 cell fusion, luciferase;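 active means mean replicate inhibition score of at least 50 and every replicate individually at or above 50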;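 further: 0% = plate neutral controls and 100% = maraviroc near 300 nM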
# FGF22 binding – FGF22 (human) thermal shift binding; Q9HCT0; recombinant FGF22 thermal shift, SYPRO orange fluorescence; percent of sucrose octasulfate shift, DMSO zero; activity (Tm shift, normalised), % at 9.99 µM; 340,000 compounds, 1.5% hits; AID 651658;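 active means mean Tm shift, scaled 0 neutral to 100 positive control, at about 1.3% or above, every replicate too, limit read from the data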
# Target sequence (Q9HCT0 whole entry, looked up): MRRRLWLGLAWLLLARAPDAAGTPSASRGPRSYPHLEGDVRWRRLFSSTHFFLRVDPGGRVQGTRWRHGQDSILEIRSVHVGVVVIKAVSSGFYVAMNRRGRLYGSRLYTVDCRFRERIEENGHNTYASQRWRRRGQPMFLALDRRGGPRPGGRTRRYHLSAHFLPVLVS
# EWS-Fli block – blocks EWS/Fli oncoprotein-driven transcription; A673 NR0B1-luciferase reporter, viability-normalised; inhibition, % at 12.6 µM; 350,000 compounds, 0.67% hits; AID 651661;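 active means mean inhibition of at least 50% after viability correction, with every replicate also passing that limit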;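 further: firefly luciferase signal divided by Alamar Blue viability fluorescence both relative to DMSO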
# FN deposition inh – fibronectin deposition inhibition; inhibition, % at 12.6 µM; AH1F fibroblasts, Alexa488-fibronectin deposition fluorescence, overnight; 350,000 compounds, 0.086% hits;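 active means mean inhibition across replicates of 30% or more, regardless of how many single replicates reach that level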;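 further: positive control wells lacked labelled fibronectin entirely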
#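 material = AH1F fibroblast monolayer depositing Alexa488-labelled fibronectin into matrix | amount = 10000 AH1F cells/well | buffer or medium = DMEM plus 2% serum, read in PBS | incubation = 1 h cell adhesion before compound, then overnight fibronectin incubation | detection = fluorescence at 485 nm excitation, 525 nm emission | evaluation = percent inhibition as loss of matrix-bound fibronectin fluorescence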
# Active calls of the source: *; ? = inconclusive; nt = not tested or not shown; [ ] = dose if it differs, or a comment.
SMILES,PAX8 inh HTS,PGC1a acetyl inh,HIV Env fusion,FGF22 binding,EWS-Fli block,FN deposition inh
Cc1noc(C)c1S(=O)(=O)Nc1ccc2c(c1)C(=O)N([C@@H](C)CO)C[C@H](C)[C@H](CN(C)S(C)(=O)=O)O2,nt,4.6,0.2[16.7 µM],-0.3,-13.6,nt
CO[C@@H]1CN(C)C(=O)c2cc(NC(=O)C3CC3)ccc2OC[C@@H](C)N(Cc2cncnc2)C[C@@H]1C,14.5,-5.1,-14.5[16.7 µM],0.2,-2.2,1.3
COc1cccc(-c2ccc([C@H]3[C@@H](C#N)N(C(=O)c4ccccn4)[C@H]3CO)cc2)c1,-1.1,-2.3,6.6[16.7 µM],-0.1,-0.6,1.5
O=C(NC1CCCC1)N1CC(=O)N2[C@@H](CO)[C@H](c3ccc(-c4cccnc4)cc3)[C@@H]2C1,nt,-2.1,nt,nt,21.5,nt
C/C=C/c1ccc2c(c1)O[C@H](CN(C)Cc1ccncc1)[C@@H](C)CN([C@H](C)CO)S2(=O)=O,nt,1.4,14.0[16.7 µM],0.0,16.1,-1.6
CC(C)C#Cc1cnc2c(c1)C(=O)N([C@@H](C)CO)C[C@H](C)[C@H](CN(C)C(=O)c1ccccc1F)O2,0.8,-6.7,11.1[16.7 µM],-0.1,-4.7,-8.3
CC(=O)N1[C@@H](CO)[C@@H](c2ccccc2)C12CN(C(=O)c1cnccn1)C2,nt,18.0,nt,-0.1,-7.0,nt
CC(C)(C)c1ccc(-c2noc(CCC(=O)Nc3cccnc3)n2)cc1,86.9*,-12.0,40.7,-0.1,43.6,-11.4
O=S(=O)(c1cc(F)ccc1F)N1CCC2(CC1)OCCO2,8.9,nt,59.7*,0.1,nt,nt
COc1ccc(CCNC(C(=O)Nc2cc(C)cc(C)c2)c2ccccc2)cc1 (stereo unspecified),44.1,nt,24.3,-0.3,9.2,nt
COC(=O)[C@@]1(Cc2ccccc2)[C@H]2C(=O)N(Cc3ccccc3)C(=O)[C@H]2[C@H]2CN=C(SCc3ccccc3)N21,20.5,0.1,76.1*,-0.2,13.1,-3.1
COc1ccc(C(NC(=O)C(C)C)c2ccc3cccnc3c2O)cc1 (stereo unspecified),?,30.0,-45.3,0.1,31.7,8.5
C[C@@H]1CN([C@H](C)CO)C(=O)c2cc(NS(=O)(=O)c3ccc(Cl)cc3)ccc2O[C@@H](C)CCCCO[C@@H]1CN(C)Cc1ccc(Cl)c(Cl)c1,97.7*,-23.0,17.9[16.7 µM],0.6,14.8,-1.0
CN(C)CC#Cc1ccc([C@@H]2[C@@H](CO)N3C(=O)CN(C(=O)Cc4cccnc4)C[C@@H]23)cc1,-5.2,5.7,nt,nt,6.2,nt
CCOC(=O)c1c(NC(=O)Cn2ccsc2=N)sc(C)c1C,0.6,-5.8,2.7,43.2*,6.2,7.0
CC1(C(=O)Nc2cccc(OC(F)(F)F)c2)Cc2c(-c3ccc4c(c3)OCO4)ccnc2O1 (stereo unspecified),14.3,1.8,19.9,0.0,35.1,33.8*
COCC(=O)Nc1ccc2c(c1)C(=O)N(C)[C@@H]1CC[C@H](CC(=O)Nc3ccccc3)O[C@H]1CO2,9.7,3.7,7.3[16.7 µM],0.0,-6.0,-7.1
N=c1c2c(-c3ccccc3)c(-c3ccccc3)n(Cc3ccco3)c2ncn1CCCn1ccnc1,30.1,nt,24.6,-0.1,13.8,12.6
Cc1ccccc1CC1(CO)CCCN(Cc2c(C)nn(C)c2Cl)C1 (stereo unspecified),7.7,nt,-6.6,44.0*,-4.1,-2.4
COc1ccc(NC(=O)Nc2ccc3c(c2)C(=O)N([C@@H](C)CO)C[C@@H](C)[C@H](CN(C)C(=O)Nc2ccccc2)O3)cc1,nt,4.2,9.2[16.7 µM],0.0,1.8,nt
CC(=O)c1c(C)[nH]c(C(=O)OCc2ccccc2)c1C,-130.8,nt,3.1,nt,-74.9,3.4
Cc1c(/C=N\NC(=O)c2c[nH]c3ccccc23)cnn1C,-7.3,nt,-20.7,44.0*,-22.5,-0.2
Cc1cc(C)nc(Nc2nc(C(N)Cc3ccc(F)cc3)cs2)n1 (stereo unspecified),84.3*,nt,-9.3,-0.1,26.9,-30.9
Brc1ccc(/C=N/Nc2nc3ccccc3o2)cc1,-128.2,-3.4,-84.3,-0.3,-76.8,-2.3
O=C(NNC(=O)c1cccs1)c1cccc(F)c1,-23.7,-8.6,-5.1,-0.1,-4.4,2.8
